Measurements: ChEMBL document CHEMBL3272090, “A new type of anticonvulsant: 1-aryl-3-oxotetrahydroisoquinolines” (J Med Chem, 1977)
The source made the active and inactive calls.

Assays:
[1] = Acute toxicity in po dosed mouse assessed as mortality after 24 hrs; type: organism-based; conditions: in vivo
[2] = Protective index, ratio of ED50 for neurotoxicity in po dosed mouse by rotarod test to ED50 for anticonvulsant activity in po dosed mouse assessed as protection against maximal electroshock-induced seizures; type: toxicity, organism-based; conditions: in vivo, read-out: Ratio ED50
Procedure, shortened: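 Index calculated as rotarod ED50 divided by MES ED50, both from mice dosed perorally in Tween suspension 3 h before testing.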

[3] = tested on: Mus musculus; experiment: Neurotoxicity in po dosed mouse by rotarod test; type: toxicity, organism-based; conditions: in vivo
Procedure, shortened: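 Mice dosed perorally with Tween suspension 3 h before rotarod testing for neurotoxicity. Median effective dose with 95% confidence limits by Litchfield–Wilcoxon method.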

[4] = tested on: Mus musculus; experiment: Anticonvulsant activity in mouse assessed as protection against pentylenetetrazole-induced convulsion at 300 mg/kg, po pretreated for 3 hrs; type: functional, organism-based; design: dose 300 mg/kg
Procedure, shortened: (§1)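 Peroral dosing in mice as Tween suspension, 3 h before pentylenetetrazole threshold test (Orloff method). Activity taken as a rise in threshold PTZ dose of at least 50% versus saline-pretreated controls.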

[5] = tested on: Mus musculus; experiment: Anticonvulsant activity in po dosed mouse assessed as protection against maximal electroshock-induced seizures pretreated for 3 hrs; type: functional
Procedure, shortened: (§2)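 Mice given compound perorally as a Tween suspension 3 h before maximal electroshock seizure testing (Swinyard method). Median effective dose with 95% confidence limits by Litchfield–Wilcoxon; doses up to 300 mg/kg examined.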

[6] = tested on: Mus musculus; experiment: Anticonvulsant activity in po dosed mouse assessed as protection against pentylenetetrazole-induced convulsion pretreated for 3 hrs; type: functional; procedure, shortened: as §1
[7] = tested on: Mus musculus; experiment: Anticonvulsant activity in mouse assessed as protection against maximal electroshock-induced seizures at 300 mg/kg, po pretreated for 3 hrs; type: functional, organism-based; design: dose 300 mg/kg; procedure, shortened: as §2

Row | Structure (SMILES) | LD50 at 24 h [1] [mg/kg] | selectivity ratio [2] | ED50 [3] [mg/kg] | Activity [4] | ED50 [5] [mg/kg] | ED50 [6] [mg/kg] | Activity [7]
1 | CCNCC(=O)Nc1ccc(C2NC(=O)Cc3ccccc32)cc1 (configuration not stated) | > 1600 | 51 | 520 |  |  |  | 
2 | O=C(CCCN1CCCC1)Nc1ccc(C2NC(=O)Cc3ccccc32)cc1 (configuration not stated) | > 2000 | > 9 | > 2000 | inactive | 215 |  | 
3 | O=C1Cc2ccccc2C(c2ccccc2)N1 (configuration not stated) | 1060 | 7 | 730 | inactive | 105 |  | 
4 | CCCNCC(=O)Nc1ccccc1C1NC(=O)Cc2ccccc21 (configuration not stated) | > 2000 | > 11 | > 2000 |  | 180 | 300 | 
5 | CNCC(=O)Nc1ccc(C2NC(=O)C(C)(C)c3ccccc32)cc1 (configuration not stated) | > 2000 | 24 | 600 | inactive |  |  | 
6 | CCCNCC(=O)Nc1ccc(C2NC(=O)Cc3ccccc32)cc1 (configuration not stated) | 2000 | 24 | 490 |  | 20.6 |  | 
7 | CCCNCC(=O)Nc1ccc(C2NC(=O)C(C)(C)c3ccccc32)cc1 (configuration not stated) | > 1600 | 14 | 435 |  |  |  | 
8 | CCCNCC(=O)Nc1ccc(C2NC(=O)C(C(C)C)c3ccccc32)cc1 (configuration not stated) | 600 | 2.5 | 50 | inactive | 19.6 |  | 
9 | CCN(CC)CC(=O)Nc1ccc(C2NC(=O)C(C)(C)c3ccccc32)cc1 (configuration not stated) | 1600 | 15 | 1300 | inactive | 90 |  | 
10 | CCCCN(CCCC)CC(=O)Nc1ccc(C2NC(=O)C(C)(C)c3ccccc32)cc1 (configuration not stated) | > 2000 | 10 | 600 | inactive | 62 |  | 
11 | Nc1ccc(Cl)c(C2NC(=O)Cc3ccccc32)c1Cl (configuration not stated) | > 1000 |  | > 1000 | inactive |  |  | inactive
12 | O=C(CN1CCCCC1)Nc1ccc(C2NC(=O)Cc3ccccc32)cc1 (configuration not stated) | > 2000 |  | > 2000 |  |  | 300 | inactive
13 | CC1(C)C(=O)NC(c2ccccc2N)c2ccccc21 (configuration not stated) | > 1000 | > 9 | > 1000 |  | 110 |  | 
14 | CCNCC(=O)Nc1ccc(C2NC(=O)C(C)(C)c3ccccc32)cc1 (configuration not stated) | > 2000 |  | 760 |  |  |  | inactive
15 | O=C1NC(=O)C(c2ccccc2)(c2ccccc2)N1 [PHENYTOIN] | > 1000 | 15 | 79.5 |  | 5.2 | 26 | 
16 | CC1C(=O)NC(c2ccc(N)cc2)c2ccccc21 (configuration not stated) | > 2000 | 10 | 250 |  | 26 | 100 | 

Row | Structure (SMILES) | LD50 at 24 h [1] [mg/kg] | selectivity ratio [2] | ED50 [3] [mg/kg] | Activity [4] | ED50 [5] [mg/kg] | ED50 [6] [mg/kg] | Activity [7]
17 | CC1(C)C(=O)NC(c2ccc(NC(=O)CN)cc2)c2ccccc21 (configuration not stated) | > 1000 | 13 | 420 | inactive | 32.5 |  | 
18 | Cc1ccc2c(c1)C(c1ccc(N)cc1)NC(=O)C2(C)C (configuration not stated) | > 1600 | 15 | 1030 |  | 70 | 300 | 
19 | CC1(C)C(=O)NC(c2ccc(N)cc2)c2ccccc21 (configuration not stated) | > 1600 | 12 | 240 |  | 20 | 100 | 
20 | CCCNCC(=O)Nc1ccc(C2NC(=O)C(C)c3ccccc32)cc1 (configuration not stated) | > 1600 | 15 | 340 |  |  | 100 | 
21 | O=C1Cc2ccccc2C(c2ccc(NC(=O)NCc3ccccc3)cc2)N1 (configuration not stated) | > 2000 | > 7 | > 2000 | inactive | 275 |  | 
22 | CC(C)NCC(=O)Nc1ccc(C2NC(=O)Cc3ccccc32)cc1 (configuration not stated) | > 1000 | 26 | 270 |  |  |  | 
23 | CC1(C)C(=O)NC(c2ccc(NC(=O)CN3CCOCC3)cc2)c2ccccc21 (configuration not stated) | 2000 | > 20 | > 1600 |  | 78 | 300 | 
24 | CC(C)NCC(=O)Nc1ccc(C2NC(=O)C(C)(C)c3ccccc32)cc1 (configuration not stated) | > 2000 | 59 | 1600 |  |  | 100 | 
25 | CC(C)C1C(=O)NC(c2ccc(NC(=O)CCCN3CCCC3)cc2)c2ccccc21 (configuration not stated) | > 1000 |  | 86 | inactive |  |  | inactive
26 | CCCCNCC(=O)Nc1ccc(C2NC(=O)C(C)(C)c3ccccc32)cc1 (configuration not stated) | > 2000 | 14 | 335 | inactive | 23.5 |  | 
27 | CC(C)C1C(=O)NC(c2ccc(N)cc2)c2ccccc21 (configuration not stated) | > 1600 | 18 | 358 |  | 20 | 20 | 
28 | CNCC(=O)Nc1ccc(C2NC(=O)Cc3ccccc32)cc1 (configuration not stated) | 600 | 12 | 270 |  |  |  | 
29 | CC1(C)C(=O)NC(c2ccc(NC(=O)CN3CCCCC3)cc2)c2ccccc21 (configuration not stated) | > 2000 | > 36 | > 2000 | inactive | 62 |  | 
30 | Nc1ccccc1C1NC(=O)Cc2ccccc21 (configuration not stated) | > 2000 | 7 | 940 | inactive | 140 |  | 
31 | O=C(CN1CCOCC1)Nc1ccc(C2NC(=O)Cc3ccccc32)cc1 (configuration not stated) | > 1600 | > 29 | > 1600 | inactive | 55 |  | 
32 | Cl.Nc1ccc(C2NC(=O)Cc3ccccc32)cc1 (configuration not stated) | 795 | 5 | 95 |  | 19 | 50 | 
